Test results reported in PubChem BioAssay.
The source made the active and inactive calls.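 How the source made its calls, unless noted: active means compounds giving at least 50% inhibition in the cell-based MKP-3 phosphatase rescue imaging test; inactive means the rest.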

Key:
[1] = inhibitors of TNFa-induced NFkB p65 translocation, primary screen, imaging, HUVEC, MLSMR starter and 10KST1 sets (AID 438;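 active means inhibition above 20% together with a positive visual image hit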;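 further: compound added about 3h40 before a 20 min TNFalpha stimulation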;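 on inhibition: signal is the nuclear over cytoplasmic p65 intensity ratio per well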); conditions: HUVEC TNFa-induced p65 nuclear translocation; cell count: measured here: nuclei count (cytotoxicity indicator), at 2.08 µM; inhibition: at 2 µM, stronger effect = higher value, 0% TNFa-plus-vehicle, 100% no-TNFa wells
[2] = inhibitors of E-selectin induction by TNFa, primary screen, imaging, HUVEC, immunofluorescence, MLSMR starter and 10KST1 sets (AID 487;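 active means visually confirmed hit in the image check and inhibition above 20%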;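 on inhibition: signal is fraction of cell area covered by stained E-selectin grains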;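 on nuclei count: 100% = median nuclei count of all wells on the same plate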); conditions: HUVEC TNFalpha-induced E-selectin immunofluorescence imaging, at 2 µM; inhibition: stronger effect = higher value; nuclei count: measured here: cell number, toxicity
[3] = DUSP6 inhibitors restoring Erk phosphorylation by chemical complementation, primary imaging in DUSP6-transfected HeLa (AID 609); conditions: HeLa MKP-3 transfected, phospho-Erk imaging KS statistic, at 10 µM, cells stimulated with TPA for 15 min;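 on inhibition: phospho-Erk level distribution per well compared with pooled transfected vehicle control wells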
[4] = target: Dual specificity protein phosphatase 6 (Homo sapiens) (UniProt Q16828); test: as above; conditions: HeLa MKP-3 transfected, phospho-Erk imaging KS statistic; at 10 µM; stronger effect = higher value; cells stimulated with TPA for 15 min
Chain of Dual specificity protein phosphatase 6 (Homo sapiens) (Q16828 whole entry, looked up): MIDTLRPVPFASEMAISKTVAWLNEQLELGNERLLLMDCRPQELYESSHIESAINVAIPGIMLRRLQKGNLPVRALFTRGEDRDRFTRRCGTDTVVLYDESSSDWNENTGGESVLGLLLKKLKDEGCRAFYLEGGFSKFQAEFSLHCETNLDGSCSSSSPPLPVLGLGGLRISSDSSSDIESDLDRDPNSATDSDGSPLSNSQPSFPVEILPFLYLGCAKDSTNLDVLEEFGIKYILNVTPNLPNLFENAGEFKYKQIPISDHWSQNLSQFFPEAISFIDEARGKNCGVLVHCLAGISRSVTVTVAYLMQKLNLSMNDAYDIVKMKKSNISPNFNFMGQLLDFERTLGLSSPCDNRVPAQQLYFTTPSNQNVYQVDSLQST

[5] = target: Voltage-gated potassium channel subunit beta-2 (Rattus norvegicus) (UniProt P62483); test: KvBeta enzyme negative modulators, primary screen, biochemical, NADPH fluorescence (AID 622;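 active means fluorescence slope higher than the sample average by over 3 SD, cut at about -0.22 in these data, passing the limit was not always enough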;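 further: slope of raw intensity against log time taken from 70 to 1610 s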); conditions: recombinant KvBeta, 4-cyanobenzaldehyde reduction, at 10 µM, stronger effect = higher value
Chain of Voltage-gated potassium channel subunit beta-2 (Rattus norvegicus) (P62483 whole entry, looked up): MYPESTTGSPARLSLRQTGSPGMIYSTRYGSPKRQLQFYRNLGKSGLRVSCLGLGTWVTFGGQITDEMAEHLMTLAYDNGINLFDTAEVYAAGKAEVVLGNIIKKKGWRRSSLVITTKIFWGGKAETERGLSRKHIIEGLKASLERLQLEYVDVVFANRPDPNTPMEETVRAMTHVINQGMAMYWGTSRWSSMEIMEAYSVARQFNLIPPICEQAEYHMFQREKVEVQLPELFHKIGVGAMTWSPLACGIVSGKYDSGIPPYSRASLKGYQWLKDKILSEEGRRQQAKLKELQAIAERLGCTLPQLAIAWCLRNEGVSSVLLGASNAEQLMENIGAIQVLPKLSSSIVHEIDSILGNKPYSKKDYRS

[6] = target: Voltage-gated potassium channel subunit beta-2 (Rattus norvegicus) (UniProt P62483); test: KvBeta positive modulators, primary screen, biochemical, NADPH fluorescence (AID 623;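 active means NADPH fluorescence slope more negative than the mean of all samples by about 3 SD, 99.7% confidence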;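 further: fluorescence intensity change per second fitted from 20 to 320 s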); conditions: Recombinant KvBeta, NADPH fluorescence decrease slope, 10 min; at 10 µM; stronger effect = lower value
[7] = target: Alpha-2C adrenergic receptor (Homo sapiens) (UniProt P18825); test: modulators of alpha2C/GIRK thallium flux, primary screen, cell-based, HEK293 alpha2C/GIRK1/2 (AID 624;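 active means fluorescence slope after compound addition differing from the mean of all screened samples at 99.7% confidence, in either direction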;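 further: slope of fluorescence ratio to pre-addition baseline per second over 15 to 24 s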); conditions: thallium flux BTC fluorescence, at 10 µM, actives lie on both sides
Chain of Alpha-2C adrenergic receptor (Homo sapiens) (P18825 whole entry, looked up): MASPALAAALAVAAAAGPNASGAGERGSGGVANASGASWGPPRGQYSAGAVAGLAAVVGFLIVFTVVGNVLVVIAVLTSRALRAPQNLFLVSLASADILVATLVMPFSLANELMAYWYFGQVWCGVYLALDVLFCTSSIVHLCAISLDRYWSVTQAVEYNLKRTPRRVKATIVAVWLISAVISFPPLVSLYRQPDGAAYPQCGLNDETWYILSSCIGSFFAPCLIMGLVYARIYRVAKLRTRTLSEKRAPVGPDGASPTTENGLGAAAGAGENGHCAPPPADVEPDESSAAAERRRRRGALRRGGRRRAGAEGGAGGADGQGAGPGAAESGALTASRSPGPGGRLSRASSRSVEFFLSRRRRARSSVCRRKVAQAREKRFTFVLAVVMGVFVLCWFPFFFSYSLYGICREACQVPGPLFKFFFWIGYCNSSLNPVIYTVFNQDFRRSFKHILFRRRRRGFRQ

[8] = inhibitors of larval lipid processing in zebrafish, primary screen, whole organism, PED6 fluorescence, gall bladder and intestine (AID 686;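 active means a full or partial loss of lipid-probe fluorescence in the fish gall bladder, intestine or both, judged by eye; inactive means no fluorescence loss, or compound toxic to the fish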;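 further: larvae 5 to 7 days old with five fish per well; signal comes from phospholipase A2 cleavage of quenched PED6 carried via bile; overnight exposure to compound and PED6 before scoring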); conditions: Zebrafish larvae PED6 lipid processing, fluorescence scoring; screened at 20 µM (by protocol)
Summary of the method: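 Test system – live zebrafish larvae aged 5-7 days, whole organism · Buffer or medium – E3 fish medium · Reagent – quenched phospholipase substrate PED6, 100 nM final, ingested by larvae · Doses – 20 µM single dose · Incubation – overnight compound and PED6 incubation · Technique – visual fluorescence microscopy scoring of gall bladder, gut · Read-out basis – visual per-well fluorescence inhibition score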

[9] = inhibitors of Chlamydomonas gravitaxis, primary screen, whole organism, Chlamydomonas reinhardtii, WT vs cilia-less mutant, absorbance, 96-well (AID 463189;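 active means inhibition at or above 50% relative to wild type and mutant plate controls; inactive means inhibition below 50%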;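 further: 0% = wild type cc124 cells in DMSO and 100% = ciliumless bld1 mutant cells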); conditions: OD600 absorbance, 2 days, at 10 µM, stronger effect = higher value
[10] = measured here: cell density z-score
[11] = measured here: nuclear c-Myc green intensity z-score
[12] = measured here: nuclear pErk red intensity z-score, stronger effect = higher value

| Structure (SMILES) | cell count [1] | inhibition [1] | inhibition [2] | nuclei count [2] [%] | z-score [3, 10] | z-score [3, 11] | z-score [3, 12] | inhibition [4] | fluorescence slope [5] | NADPH fluorescence slope [6] | slope [7] | outcome [8] | inhibition [9] |
| --- | --- | --- | --- | --- | --- | --- | --- | --- | --- | --- | --- | --- | --- |
| CSc1nc(N2CCCC2)c2c(c1C#N)CC(C)(C)OC2 | 568 | -4.5% (inactive) | -28.5% (inactive) | 171 | 0.89 | -1.74 | 0.374 | 5.65% (inactive) | -0.314 (inactive) | 8.2e-06 (inactive) | 0.00565 (inactive) | inactive | 10.3% (inactive) |
| CC(=O)c1cc2c(=O)c3ccccc3oc2nc1C | 564 | -7.4% (inactive) | 19.7% (inactive) | 151 | 0.231 | 1.31 | -0.249 | 26.5% (inactive) | -0.525 (inactive) | -4.9e-05 (inactive) | 0.00444 (inactive) | inactive | 46.5% (inactive) |
| CC(=O)C(=[N+]=[N-])C(=O)NCc1ccccc1 | 474 | -11.6% (inactive) | -71.5% (inactive) | 95.4 | 0.378 | -1.15 | 0.485 | 5.95% (inactive) | -0.518 (inactive) | -4e-05 (inactive) | 0.00636 (inactive) | inactive | 24.1% (inactive) |
| CCOc1ccc(Cc2nc(N)nc(N)n2)cc1 | 344 | -18.3% (inactive) | -269% (inactive) | 155 | -1.09 | -0.542 | -0.613 | -8.76% (inactive) | -0.447 (inactive) | -0.000176 (inactive) | 0.00481 (inactive) | inactive | 6.25% (inactive) |
| CN(C)C=C1C(=O)c2ccccc2C1=O | 574 | -5.6% (inactive) | -153% (inactive) | 132 | -0.195 | -0.125 | -0.0657 | 11.9% (inactive) | -0.423 (inactive) | -4.2e-05 (inactive) | 0.00438 (inactive) | inactive | 60.8% (active) |
| C/C(CC1(O)C(=O)N(Cc2ccccc2)c2ccccc21)=N\O (stereo not drawn) | 645 | -11.4% (inactive) | -28.2% (inactive) | 182 | -1.05 | -1.05 | 1.51 | -7.79% (inactive) | -0.464 (inactive) | -0.000206 (inactive) | 0.0275 (active) | inactive | -6.97% (inactive) |
| CC1=CC=CN2CC(O)CN=C12 (stereo not drawn) | 552 | -3.9% (inactive) | -109% (inactive) | 196 | -0.0904 | 1.89 | -0.427 | 22.1% (inactive) | -0.33 (inactive) | -1.5e-05 (inactive) | 0.00477 (inactive) | inactive | 4.05% (inactive) |
| NC(=O)CSc1nc(N)c2c3c(sc2n1)CCCCC3 | 620 | -15.9% (inactive) | 47.7% (inactive) | 164 | -1.12 | -0.0373 | 0.273 | -2.29% (inactive) | -0.362 (inactive) | -6.1e-05 (inactive) | 0.0046 (inactive) | inactive | 10.9% (inactive) |
| COc1cc(C2C(C(=O)c3cccs3)=C(O)C(=O)N2c2cc(C)on2)ccc1O (stereo not drawn) | 340 | 4.6% (inactive) | -93.3% (inactive) | 155 | 0.402 | -0.247 | -0.385 | -10.5% (inactive) | -0.43 (inactive) | -0.000162 (inactive) | 0.00517 (inactive) | – | -10.7% (inactive) |
| CCOc1cc(CN2CCOCC2)cc(C(C)=O)c1 | 617 | -3.9% (inactive) | -113% (inactive) | 110 | 1.86 | 1.2 | -0.466 | 15.1% (inactive) | -0.573 (inactive) | -1.5e-05 (inactive) | 0.00527 (inactive) | inactive | 38.5% (inactive) |
| Nc1ccc2ncccc2c1N | 537 | -10% (inactive) | -47.1% (inactive) | 103 | 0.673 | 1.61 | 0.017 | -9.66% (inactive) | -0.517 (inactive) | -2.1e-05 (inactive) | 0.0034 (inactive) | inactive | -1.57% (inactive) |
| CC1(C)Cc2c(sc3nc(SCC#N)n(C4CCCCC4)c(=O)c23)CO1 | 633 | -10.8% (inactive) | 51% (inactive) | 154 | -1.73 | 0.192 | 0.926 | 6.04% (inactive) | -0.356 (inactive) | -4.5e-05 (inactive) | 0.0054 (inactive) | inactive | -8.06% (inactive) |
| COC(=O)CC1=NC(=O)CS1 | 690 | -4.3% (inactive) | -84.4% (inactive) | 164 | -1.27 | 0.428 | 1.11 | -7.28% (inactive) | -0.41 (inactive) | -8.9e-06 (inactive) | 0.00544 (inactive) | inactive | -1.11% (inactive) |
